Source: ChEMBL document CHEMBL1127633, “Cyclic beta-casomorphin analogues with mixed mu agonist/delta antagonist properties: synthesis, pharmacological characterization, and conformational aspects” (J Med Chem, 1994)
Residues, ends and D or L forms follow the SMILES beside them.

Key:
Cavia porcellus = organism: Cavia porcellus; test: In vitro inhibition of electrically evoked contractions of the guinea pig ileum (GPI); type: functional
Method in brief: (§1)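 Electrically evoked contractions of isolated tissue preparations. Each preparation had its own log dose-response curve with [Leu5]enkephalin as standard. Test IC50 values were normalized to that standard. Mean of three to six determinations ± SEM. Partial agonists are reported as % maximal inhibition of contraction at high concentrations.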

Mus musculus = organism: Mus musculus; test: In vitro inhibition of electrically evoked contractions of the mouse vas deferens (MVD); type: functional; method in brief: as §1
Mu-type opioid receptor = Mu-type opioid receptor (Rattus norvegicus, UniProt P33535); test: Binding affinity for mu opioid receptors by displacement of [3H]-DAMGO from rat brain membrane binding site
Mu-type opioid receptor, sequence (P33535 whole entry): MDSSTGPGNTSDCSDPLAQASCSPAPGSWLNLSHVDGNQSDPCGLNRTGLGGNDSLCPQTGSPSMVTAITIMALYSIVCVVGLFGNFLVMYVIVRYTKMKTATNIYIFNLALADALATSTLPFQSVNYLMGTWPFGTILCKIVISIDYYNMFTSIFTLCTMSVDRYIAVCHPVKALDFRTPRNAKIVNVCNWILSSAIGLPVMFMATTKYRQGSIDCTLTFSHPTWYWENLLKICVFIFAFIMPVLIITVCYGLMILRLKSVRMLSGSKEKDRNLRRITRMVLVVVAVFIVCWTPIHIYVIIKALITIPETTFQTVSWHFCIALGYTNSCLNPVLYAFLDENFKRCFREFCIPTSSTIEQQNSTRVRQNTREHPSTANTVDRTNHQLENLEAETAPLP

[1] = target: Delta-type opioid receptor (Rattus norvegicus, UniProt P33533); test: Binding affinity for delta opioid receptors was determined by displacement of [3H]DSLET from rat brain membrane binding site
Delta-type opioid receptor, sequence (P33533 whole entry): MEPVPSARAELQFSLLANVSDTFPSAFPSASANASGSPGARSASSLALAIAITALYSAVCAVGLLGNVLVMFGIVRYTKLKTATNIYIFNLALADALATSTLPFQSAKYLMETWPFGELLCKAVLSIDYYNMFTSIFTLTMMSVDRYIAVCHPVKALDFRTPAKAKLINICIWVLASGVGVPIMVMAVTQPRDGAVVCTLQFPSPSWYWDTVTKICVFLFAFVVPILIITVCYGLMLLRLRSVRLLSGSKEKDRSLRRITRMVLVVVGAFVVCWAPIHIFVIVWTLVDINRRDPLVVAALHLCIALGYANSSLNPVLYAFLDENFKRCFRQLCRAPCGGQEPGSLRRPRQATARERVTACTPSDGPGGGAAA
Method in brief: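 Rat brain membranes incubated 2 h at 0 °C with 0.78 nM [3H]DSLET. IC50 read from dose-displacement curves. […] Mean of three to six determinations ± SEM.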

SMILES	IC50 (Cavia porcellus) [nM]	IC50 (Mus musculus) [nM]	Ki (Mu-type opioid receptor) [nM]	Ki [1] [nM]
N[C@@H](Cc1ccc(O)cc1)C(=O)N[C@@H]1CCCNC(=O)CNC(=O)[C@H]2CCCN2C(=O)[C@H](Cc2c[nH]c3ccccc23)NC1=O	27.5	16.1	2.09	10.3
NC(=O)[C@H](Cc1ccccc1)NC(=O)[C@H](Cc1ccccc1)NC(=O)[C@@H]1Cc2ccccc2CN1C(=O)[C@@H](N)Cc1ccc(O)cc1 (HELM PEPTIDE1{Y.[Tic].F.F.[am]}$$$$V2.0)	1700	–	–	–
N[C@@H](Cc1ccc(O)cc1)C(=O)N[C@@H]1CCCNC(=O)CNC(=O)[C@H]2CCCN2C(=O)[C@H](Cc2ccccc2)NC1=O	2.14	4.98	0.881	13.2
N[C@@H](Cc1ccc(O)cc1)C(=O)NC1CCCNC(=O)CNC(=O)[C@@H]2CCCN2C(=O)[C@H](Cc2ccccc2)NC1=O (single isomer, unassigned)	13.4	69.9	3.99	1280
N[C@@H](Cc1ccc(O)cc1)C(=O)N[C@@H]1CCCNC(=O)CNC(=O)[C@H]2CCCN2C(=O)[C@H](Cc2cccc3ccccc23)NC1=O	14.9	29.9	3.42	23.6
N[C@@H](Cc1ccc(O)cc1)C(=O)N[C@@H]1CCCNC(=O)CNC(=O)[C@H]2CCCN2C(=O)[C@H](Cc2ccc3ccccc3c2)NC1=O	384	–	–	–
N[C@@H](Cc1ccc(O)cc1)C(=O)N[C@@H]1CCNC(=O)CNC(=O)[C@H]2CCCN2C(=O)[C@H](Cc2ccc3ccccc3c2)NC1=O	353	1000	6.41	70.8
N[C@@H](Cc1ccc(O)cc1)C(=O)N[C@@H]1CCCNC(=O)[C@H]2CCCN2C(=O)[C@H](Cc2ccc3ccccc3c2)NC1=O	11.8	32.2	2.74	28.3
N[C@@H](Cc1ccc(O)cc1)C(=O)NC1CCCNC(=O)CNC(=O)[C@@H]2CCCN2C(=O)[C@H](Cc2ccc3ccccc3c2)NC1=O (single isomer, unassigned)	1220	10000	81.3	2140
